Screening results deposited in PubChem BioAssay by The Scripps Research Institute Molecular Screening Center.
Rows were chosen to be rich in hits. Some 1.8% of all compounds tested hit in one or more screens of this group.
CHRM5 agonist: CHRM5 agonism in calcium assay; activation, % at 3 µM; actives 0.19% (n = 360,000); CHO-K1 hM5 cells, Fluo-8 calcium fluorescence; 0% DMSO wells, 100% maximal acetylcholine response;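 active = activation above the run's mean over test compounds plus 3 SD, cut at about 23% in these data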;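 also: signal is peak over basal fluorescence ratio across the kinetic read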
Target sequence (P08912 whole entry, looked up): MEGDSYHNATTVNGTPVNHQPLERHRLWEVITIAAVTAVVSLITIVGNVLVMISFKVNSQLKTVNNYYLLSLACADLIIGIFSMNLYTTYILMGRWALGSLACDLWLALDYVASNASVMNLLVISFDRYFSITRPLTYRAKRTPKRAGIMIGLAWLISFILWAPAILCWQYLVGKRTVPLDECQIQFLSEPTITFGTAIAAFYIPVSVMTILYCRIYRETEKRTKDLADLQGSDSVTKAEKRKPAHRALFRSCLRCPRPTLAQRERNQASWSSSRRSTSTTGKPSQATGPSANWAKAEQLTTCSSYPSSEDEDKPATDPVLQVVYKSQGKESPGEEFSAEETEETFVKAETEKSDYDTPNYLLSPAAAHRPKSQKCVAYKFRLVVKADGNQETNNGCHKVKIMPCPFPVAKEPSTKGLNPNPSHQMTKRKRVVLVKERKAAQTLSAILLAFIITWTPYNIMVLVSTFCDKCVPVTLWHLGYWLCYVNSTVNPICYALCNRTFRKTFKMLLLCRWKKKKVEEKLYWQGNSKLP
CHRM4 agonist: CHRM4 agonism in calcium assay. actives 0.14% (n = 360,000). P08173. activation, % at 3 µM. CHO-K1 hM4/Gqi5, Fluo-8 calcium fluorescence; vehicle 0%, full acetylcholine response 100%;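 active = activation above the run mean over all test wells plus 3 SD, cut at about 32% in these data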;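 also: peak over basal fluorescence ratio per well then scaled between controls; 0% = DMSO wells and 100% = acetylcholine at EC100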
CHRM4 PAM: positive allosteric modulators of human muscarinic M4 receptor | actives 0.4% (n = 360,000) | CHO-K1 hM4/Gqi5, Fluo-8 calcium fluorescence, ACh EC20; 0% = ACh EC20, 100% = maximal ACh | activation, % at 3 µM | P08173;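 active = activation above its plate's cutoff, the mean activation of sample wells plus 3 SD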
CHRM5 antagonist: CHRM5 antagonism in calcium assay | AID 624040 | inhibition, % at 3 µM | P08912 | CHO-hM5 cells, Fluo-8 calcium fluorescence, ACh EC80 | actives 0.59% (n = 360,000);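 active = inhibition above a per-plate cutoff, the mean of that plate's test compounds plus 3 SD, cut at about 27% in these data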;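 also: 0% = acetylcholine EC80 with DMSO and 100% = DMSO without agonist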
CHRM4 antagonist: blocks acetylcholine activation of human M4 receptor; inhibition, % at 3 µM; CHO-hM4 cells, ACh EC80, Fluo-8 calcium fluorescence; P08173; actives 0.73% (n = 360,000);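 active = inhibition above its plate's cutoff, the mean inhibition of sample wells plus 3 SD, cut at about 27% in these data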;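 also: 0% = acetylcholine EC80 with DMSO and 100% = DMSO without agonist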
M5 PAM: potentiates acetylcholine response at human M5 receptor; AID 624038; actives 0.3% (n = 360,000); activation, % at 3 µM; CHO-K1 hM5, Fluo-8 calcium, ACh EC20 PAM; 0% = ACh EC20, 100% = ACh EC100;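 active = activation above the run cutoff, the mean activation of all test compounds plus 3 SD, cut at about 18% in these data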
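Assay system – human M5 receptor in CHO-K1 cells · Read-out – % activation, ACh-normalized · Technique – Fluo-8 calcium fluorescence · Dosing – single-point, 3 µM nominal · Incubation – Fluo-8 loading 80 min at 37 °C plus 30 min room temperature · Repeats – singlicate, one well per test compound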
Numbers without * were called inactive.

What do the screens show for `Cc1ccc(SCC(=O)N2CCCC2)cc1`?
CHRM5 agonist: -7; CHRM4 agonist: 0; CHRM4 PAM: 1; CHRM5 antagonist: -3; CHRM4 antagonist: 6; M5 PAM: 19*

What do the screens show for `CC(=O)c1cccc(NC(=O)C(C)OC(=O)c2cccc(-n3cnnn3)c2)c1` (centres undefined)?
CHRM5 agonist: 4; CHRM4 agonist: 4; CHRM4 PAM: 5; CHRM5 antagonist: -4; CHRM4 antagonist: -7; M5 PAM: 5

What do the screens show for `O=c1c2cnn(-c3ccc(F)cc3)c2ncn1Cc1cccnc1`?
CHRM5 agonist: 2; CHRM4 agonist: 4; CHRM4 PAM: 4; CHRM5 antagonist: -2; CHRM4 antagonist: -16; M5 PAM: 29*

What do the screens show for `CCCc1ncc(C(O)(c2ccccc2)c2ccccc2)n1C`?
CHRM5 agonist: -11; CHRM4 agonist: 2; CHRM4 PAM: -18; CHRM5 antagonist: 59*; CHRM4 antagonist: 62*; M5 PAM: -20

Results for COc1ccc(C2C(C(N)=O)=C(C)Nc3nc(CCCO)nn32)cc1OC (centres undefined) ?
CHRM5 agonist: -1; CHRM4 agonist: 1; CHRM4 PAM: 1; CHRM5 antagonist: 3; CHRM4 antagonist: 2; M5 PAM: -5

Results for CCC(SC1=N/C(=C/c2ccccc2OC)C(=O)N1c1ccccc1)C(=O)Nc1cc(C)on1 (centres undefined) ?
CHRM5 agonist: -5; CHRM4 agonist: -1; CHRM4 PAM: -1; CHRM5 antagonist: 1; CHRM4 antagonist: 2; M5 PAM: -6

Results for Cc1[nH]n(-c2ccccc2)c(=O)c1C(=O)c1ccccc1 ?
CHRM5 agonist: 5; CHRM4 agonist: 1; CHRM4 PAM: 10; CHRM5 antagonist: -17; CHRM4 antagonist: -7; M5 PAM: 21*

How did CC1CCc2c(nc3nc[nH]n3c2=O)C1 (centres undefined) do in these assays?
CHRM5 agonist: 2; CHRM4 agonist: -1; CHRM4 PAM: 14; CHRM5 antagonist: -9; CHRM4 antagonist: 9; M5 PAM: 4

How did C=CCN1C(=O)/C(=C/C=C2/N(CC)c3ccc(S(=O)(=O)N(C)C)cc3N2CC)SC1=S do in these assays?
CHRM5 agonist: 24*; CHRM4 agonist: 5; CHRM4 PAM: -11; CHRM5 antagonist: -7; CHRM4 antagonist: 0; M5 PAM: -7

Results for Nn1c(SCC(=O)Nc2nccs2)nnc1-c1ccccn1 ?
CHRM5 agonist: 1; CHRM4 agonist: 2; CHRM4 PAM: 2; CHRM5 antagonist: -7; CHRM4 antagonist: -2; M5 PAM: 4

What do the screens show for `CC(=O)N(Cc1ccccc1)c1ccc(C(=O)O)cc1`?
CHRM5 agonist: -2; CHRM4 agonist: 1; CHRM4 PAM: 4; CHRM5 antagonist: 3; CHRM4 antagonist: -12; M5 PAM: 25*

Results for CC(Sc1nnc(C2CC2)n1-c1ccccc1)C(=O)N1CCNC1=O (centres undefined) ?
CHRM5 agonist: 3; CHRM4 agonist: 0; CHRM4 PAM: 23*; CHRM5 antagonist: 3; CHRM4 antagonist: -11; M5 PAM: -4

How did O=C(Nc1c(F)cccc1F)c1cnc(N2CCN(c3ccccn3)CC2)c2ccccc12 do in these assays?
CHRM5 agonist: 0; CHRM4 agonist: 19; CHRM4 PAM: -15; CHRM5 antagonist: 14; CHRM4 antagonist: 4; M5 PAM: -20

How did O=C(NCc1ccccn1)c1ccccc1OCc1ccccc1Cl do in these assays?
CHRM5 agonist: 0; CHRM4 agonist: 7; CHRM4 PAM: 4; CHRM5 antagonist: -2; CHRM4 antagonist: -17; M5 PAM: -5

How did CCN(C1CCS(=O)(=O)C1)S(=O)(=O)c1ccc(OC)c(OC)c1 (centres undefined) do in these assays?
CHRM5 agonist: 2; CHRM4 agonist: 1; CHRM4 PAM: 23*; CHRM5 antagonist: 6; CHRM4 antagonist: -8; M5 PAM: 0

How did O=C(CCN1C(=O)c2ccccc2C1=O)c1ccccc1 do in these assays?
CHRM5 agonist: 2; CHRM4 agonist: 1; CHRM4 PAM: 4; CHRM5 antagonist: 19; CHRM4 antagonist: -5; M5 PAM: -1

How did O=C(NC1CCCC1)C(c1cccnc1)N(C(=O)c1csnn1)c1ccccc1 (centres undefined) do in these assays?
CHRM5 agonist: -2; CHRM4 agonist: 0; CHRM4 PAM: 2; CHRM5 antagonist: -1; CHRM4 antagonist: 5; M5 PAM: 0

Results for COc1ccc(OC)c(-c2csc(NC(=O)Cc3ccccc3F)n2)c1 ?
CHRM5 agonist: -3; CHRM4 agonist: 0; CHRM4 PAM: -20; CHRM5 antagonist: 8; CHRM4 antagonist: 54*; M5 PAM: -2

How did Cc1ccccc1-c1nc(CSc2nc3c(c(=O)[nH]2)CCC3)c(C)o1 do in these assays?
CHRM5 agonist: 3; CHRM4 agonist: -2; CHRM4 PAM: 8; CHRM5 antagonist: -4; CHRM4 antagonist: -7; M5 PAM: 9

Results for Cc1ccc(-c2nn3nnnc3c3ccccc23)cc1C ?
CHRM5 agonist: -2; CHRM4 agonist: 1; CHRM4 PAM: 39*; CHRM5 antagonist: 7; CHRM4 antagonist: 11; M5 PAM: 10

What do the screens show for `O=C(Nc1ccccc1C(=O)N/N=C/c1ccco1)c1ccc(F)cc1`?
CHRM5 agonist: 0; CHRM4 agonist: 1; CHRM4 PAM: 36*; CHRM5 antagonist: -22; CHRM4 antagonist: 21; M5 PAM: 9

What do the screens show for `O=C(OCn1nnc2ccccc2c1=O)c1ccc(F)c(S(=O)(=O)N2CCOCC2)c1`?
CHRM5 agonist: 6; CHRM4 agonist: 11; CHRM4 PAM: 1; CHRM5 antagonist: 2; CHRM4 antagonist: -4; M5 PAM: 0

How did CCN(CC)CCn1c(=S)[nH]c2cc3c(cc2c1=O)OCO3 do in these assays?
CHRM5 agonist: 1; CHRM4 agonist: 0; CHRM4 PAM: 7; CHRM5 antagonist: -3; CHRM4 antagonist: -8; M5 PAM: -4

What do the screens show for `O=C(NCCOc1ccccc1)c1cc(C(=O)NCCOc2ccccc2)cc([N+](=O)[O-])c1`?
CHRM5 agonist: 9; CHRM4 agonist: 27; CHRM4 PAM: -28; CHRM5 antagonist: 27*; CHRM4 antagonist: 15; M5 PAM: -21

What do the screens show for `O=C(CN1CCN(c2ccccc2)CC1)Nc1ccc(-n2cnnn2)cc1`?
CHRM5 agonist: 1; CHRM4 agonist: 2; CHRM4 PAM: 0; CHRM5 antagonist: -1; CHRM4 antagonist: 30*; M5 PAM: -2

How did CCCNC(=O)N1c2ccccc2Sc2ccccc21 do in these assays?
CHRM5 agonist: -20; CHRM4 agonist: 1; CHRM4 PAM: -9; CHRM5 antagonist: 15; CHRM4 antagonist: 0; M5 PAM: -5
